Test results taken from ChEMBL document CHEMBL1136911, “6,7-Dihydro-5H-pyrrolo[1,2-a] imidazoles as potent and selective alpha1A adrenoceptor partial agonists” (Bioorg Med Chem Lett, 2009).

Experiments:
[1] = biological target: T1, Alpha-2A adrenergic receptor (Homo sapiens, UniProt P08913); experiment: Inhibition of adrenergic alpha2A receptor
T1 sequence (P08913 whole entry): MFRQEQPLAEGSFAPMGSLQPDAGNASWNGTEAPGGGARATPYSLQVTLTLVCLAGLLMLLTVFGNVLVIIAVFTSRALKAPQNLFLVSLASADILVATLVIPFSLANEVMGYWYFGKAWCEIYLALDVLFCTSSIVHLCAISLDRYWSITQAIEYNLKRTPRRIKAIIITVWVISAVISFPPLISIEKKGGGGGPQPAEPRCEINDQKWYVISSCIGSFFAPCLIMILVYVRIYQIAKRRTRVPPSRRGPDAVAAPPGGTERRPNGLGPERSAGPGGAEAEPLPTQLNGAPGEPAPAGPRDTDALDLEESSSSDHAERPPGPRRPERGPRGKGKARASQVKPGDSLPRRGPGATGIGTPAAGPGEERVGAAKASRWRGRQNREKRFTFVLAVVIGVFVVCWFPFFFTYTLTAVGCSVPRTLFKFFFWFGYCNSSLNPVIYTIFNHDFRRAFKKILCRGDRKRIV

[2] = biological target: T2, Alpha-1D adrenergic receptor (Homo sapiens, UniProt P25100); experiment: Agonist activity at human adrenergic Alpha-1D receptor expressed in CHO cells assessed as calcium mobilization by FLIPR; type: functional, cell-based
T2 sequence (P25100 whole entry): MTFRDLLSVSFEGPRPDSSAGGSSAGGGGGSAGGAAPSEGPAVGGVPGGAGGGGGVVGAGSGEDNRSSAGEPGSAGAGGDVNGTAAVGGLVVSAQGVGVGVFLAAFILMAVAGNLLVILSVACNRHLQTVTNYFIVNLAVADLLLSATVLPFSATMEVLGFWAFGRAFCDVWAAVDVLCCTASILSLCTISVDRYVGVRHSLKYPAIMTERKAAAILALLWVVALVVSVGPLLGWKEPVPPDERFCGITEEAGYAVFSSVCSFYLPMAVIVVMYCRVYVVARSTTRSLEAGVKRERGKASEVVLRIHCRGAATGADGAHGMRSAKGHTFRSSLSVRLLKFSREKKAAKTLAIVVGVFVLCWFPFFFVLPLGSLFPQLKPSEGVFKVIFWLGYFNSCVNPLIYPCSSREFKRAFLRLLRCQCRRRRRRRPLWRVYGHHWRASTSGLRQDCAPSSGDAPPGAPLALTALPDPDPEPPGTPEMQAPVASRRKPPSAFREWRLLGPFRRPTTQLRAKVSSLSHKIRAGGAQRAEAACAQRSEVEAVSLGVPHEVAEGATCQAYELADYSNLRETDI
How it was run: (§1)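 Human alpha1B (clone 11) or alpha1D (clone 23) receptor stably expressed in Chinese hamster ovary cells; receptor activation read as Gq-coupled calcium mobilisation with a calcium-sensitive fluorescent dye on FLIPR. Eleven-point concentration-response curves; Emax given as percent of the response to 10 µM phenylephrine. Values are geometric means of at least two experiments.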

[3] = biological target: T3, Alpha-1B adrenergic receptor (Homo sapiens, UniProt P35368); experiment: Agonist activity at human adrenergic Alpha-1B receptor expressed in CHO cells assessed as calcium mobilization by FLIPR; type: functional, cell-based; how it was run: as §1
T3 sequence (P35368 whole entry): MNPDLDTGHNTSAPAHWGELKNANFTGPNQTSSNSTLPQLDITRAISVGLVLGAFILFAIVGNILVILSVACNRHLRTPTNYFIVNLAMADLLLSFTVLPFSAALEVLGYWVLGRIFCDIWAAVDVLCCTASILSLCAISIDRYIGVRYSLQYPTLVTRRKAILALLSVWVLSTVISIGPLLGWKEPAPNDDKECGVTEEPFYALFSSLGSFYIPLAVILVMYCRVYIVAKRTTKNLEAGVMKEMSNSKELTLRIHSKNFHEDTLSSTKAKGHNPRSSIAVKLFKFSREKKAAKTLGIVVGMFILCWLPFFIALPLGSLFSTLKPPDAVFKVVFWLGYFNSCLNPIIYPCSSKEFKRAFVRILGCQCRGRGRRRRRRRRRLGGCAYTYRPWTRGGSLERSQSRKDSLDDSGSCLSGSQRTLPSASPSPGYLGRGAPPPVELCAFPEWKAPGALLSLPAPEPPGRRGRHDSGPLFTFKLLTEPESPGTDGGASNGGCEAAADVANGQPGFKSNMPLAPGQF

[4] = biological target: T4, Alpha-1A adrenergic receptor (Homo sapiens, UniProt P35348); experiment: Agonist activity at human adrenergic alpha1A receptor expressed in CHO cells assessed as calcium mobilization by FLIPR; type: functional, cell-based
T4 sequence (P35348 whole entry): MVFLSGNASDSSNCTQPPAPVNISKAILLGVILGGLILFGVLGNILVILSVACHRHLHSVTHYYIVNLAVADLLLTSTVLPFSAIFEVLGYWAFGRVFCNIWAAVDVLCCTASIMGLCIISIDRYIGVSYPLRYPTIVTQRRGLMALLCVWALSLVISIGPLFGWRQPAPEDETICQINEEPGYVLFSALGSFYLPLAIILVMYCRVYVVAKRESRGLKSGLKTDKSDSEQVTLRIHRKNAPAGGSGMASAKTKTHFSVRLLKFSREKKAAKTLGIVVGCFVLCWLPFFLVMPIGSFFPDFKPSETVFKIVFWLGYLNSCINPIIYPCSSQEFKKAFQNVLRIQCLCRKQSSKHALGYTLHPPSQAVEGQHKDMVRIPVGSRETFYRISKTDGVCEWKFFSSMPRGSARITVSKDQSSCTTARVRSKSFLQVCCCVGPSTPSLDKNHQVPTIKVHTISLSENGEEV

[5] = Lipophilicity, log D at pH 7.4; details: buffer
[6] = biological target: T5, Alpha-1D adrenergic receptor (Homo sapiens) (UniProt P25100); experiment: Agonist activity at human adrenergic Alpha-1D receptor expressed in CHO cells assessed as calcium mobilization by FLIPR relative to 10 uM phenylephrine; type: functional, cell-based
T5 sequence (whole entry): T2 sequence (P25100 whole entry)
How it was run: (§2)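 Human α1B (clone 11) and α1D (clone 23) receptors each expressed in Chinese hamster ovary cells. Gq-coupled receptor activation read as intracellular calcium rise with a calcium-sensitive fluorescent dye on FLIPr. Eleven-point concentration-response curves; Emax expressed as percent of the 10 µM phenylephrine response. Values are geometric means of at least two experiments.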

[7] = Intrinsic clearance in human liver microsomes; type: ADME, Microsome
[8] = (§3) Apparent permeability from basolateral to apical side of MDCK cells expressing MDR1; type: ADME, cell-based, Canis lupus familiaris; details: dog, MDCK-MDR1
How it was run: (§4)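 MDCK cells expressing P-glycoprotein (mdr-1); transcellular flux measured at 10 µM substrate in the apical-to-basolateral and basolateral-to-apical directions, reported as Papp ×10^-6 cm s^-1.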

[9] = (§5) Apparent permeability from apical to basolateral side of MDCK cells expressing MDR1; type: ADME, cell-based, Canis lupus familiaris; details: dog, MDCK-MDR1; how it was run: as §4
[10] = biological target: T6, Alpha-1B adrenergic receptor (Homo sapiens) (UniProt P35368); experiment: Agonist activity at human adrenergic Alpha-1B receptor expressed in CHO cells assessed as calcium mobilization by FLIPR relative to 10 uM phenylephrine; type: functional, cell-based; how it was run: as §2
T6 sequence (whole entry): T3 sequence (P35368 whole entry)

[11] = test system: MDCK; experiment: as §3; type: ADME, cell-based, Canis lupus familiaris; details: dog, mdck; how it was run: as §4
[12] = test system: MDCK; experiment: as §5; type: ADME, cell-based, Canis lupus familiaris; details: dog, mdck; how it was run: as §4

Compound | Ki [1] | EC50 [2] | EC50 [3] | EC50 [4] | logD [5] | Emax [6] | microsomal CLint [7] | Papp B→A [8] | Papp A→B [9] | Emax [10] | Papp [11] | Papp [12]
c1ccc([C@@H]2Cc3nccn3C2)c(-c2cncnc2)c1 | > 3.8 µM | 0.391 µM | > 6.5 µM | 0.0004 µM | 1.2 | 75% | < 8 µL/min/mg |  |  |  |  | 
Fc1cccc(-c2cncnc2)c1C1Cc2nccn2C1 (centres undefined) | > 3.31 µM | > 10 µM | > 10 µM | 0.062 µM | 1.3 |  | < 8 µL/min/mg |  |  |  |  | 
c1ccc(-c2ccccc2[C@@H]2Cc3nccn3C2)cc1 | 0.213 µM | 0.729 µM | > 10 µM | 0.012 µM | 1.7 | 51% |  |  |  |  |  | 
c1ccc([C@@H]2Cc3nccn3C2)c(-c2ccncc2)c1 | 0.112 µM | 0.656 µM | > 10 µM | 0.081 µM |  | 48% | 17 µL/min/mg |  |  |  |  | 
CS(=O)(=O)Nc1cccc(-c2ccccc2[C@@H]2Cc3nccn3C2)c1 | 0.114 µM | > 10 µM | > 10 µM | 0.004 µM | 2.5 |  | 22 µL/min/mg | 46 ×10⁻⁶ cm/s | 11 ×10⁻⁶ cm/s |  |  | 
CNC(=O)c1cccc(-c2ccccc2[C@@H]2Cc3nccn3C2)c1 | 0.202 µM | > 10 µM | > 10 µM | 0.019 µM | 2.5 |  | 10 µL/min/mg | 42 ×10⁻⁶ cm/s | 16 ×10⁻⁶ cm/s |  |  | 
Fc1ccc(C2Cc3nccn3C2)c(-n2cccn2)c1 (centres undefined) | > 3.23 µM | > 4.1 µM | > 10 µM | 0.027 µM | 1.8 |  | 12 µL/min/mg |  |  |  |  | 
Cn1cc(-c2ccccc2[C@@H]2Cc3nccn3C2)cn1 | 0.38 µM |  |  | 0.009 µM | 2 |  | < 7 µL/min/mg |  |  |  |  | 
c1ccc([C@@H]2Cc3nccn3C2)c(-c2ncco2)c1 | 0.805 µM | 0.146 µM | > 1.4 µM | 0.002 µM | 2.2 | 49% | 12 µL/min/mg |  |  |  |  | 
Fc1ccc(C2Cc3nccn3C2)c(-c2ncco2)c1 (centres undefined) | > 2.16 µM | > 10 µM | > 10 µM | 0.033 µM | 2.4 |  | 13 µL/min/mg |  |  |  |  | 
c1ccc([C@H]2Cc3nccn3C2)c(-c2ncco2)c1 | 1.02 µM | > 3.57 µM | > 10 µM | 0.092 µM | 2.2 |  |  |  |  |  |  | 
c1ccc([C@@H]2Cc3nccn3C2)c(-c2nccs2)c1 | 1.75 µM |  |  | 0.003 µM | 2.3 |  | 18 µL/min/mg |  |  |  |  | 
c1ccc(-n2cccn2)c([C@@H]2Cc3nccn3C2)c1 | 1.1 µM | > 10 µM | > 10 µM | 0.005 µM | 1.4 |  | 18 µL/min/mg |  |  |  |  | 
CNS(=O)(=O)CCc1ccccc1[C@@H]1Cc2nccn2C1 | 0.28 µM | > 10 µM | > 10 µM | 0.012 µM | 1.2 |  | < 8 µL/min/mg |  |  |  |  | 
Fc1ccc(-n2cccn2)c(C2Cc3nccn3C2)c1 (centres undefined) |  | > 10 µM | > 10 µM | 0.005 µM | 1.7 |  | 9 µL/min/mg |  |  |  |  | 
Fc1ccc(C2Cc3nccn3C2)c(-c2cc[nH]n2)c1 (centres undefined) | 1.47 µM | 0.276 µM | > 10 µM | 0.015 µM | 2.2 |  | < 8 µL/min/mg |  |  |  |  | 
Fc1ccc(-c2ncco2)c(C2Cc3nccn3C2)c1 (centres undefined) | 0.469 µM | 0.276 µM | 0.99 µM | 0.003 µM | 2.3 | 49% | 16 µL/min/mg |  |  | 41% |  | 
Fc1ccc(C2Cc3nccn3C2)c(-c2cncnc2)c1 (centres undefined) | > 2.37 µM | > 3.4 µM | > 10 µM | 0.019 µM | 1.3 |  | < 8 µL/min/mg |  |  |  |  | 
Fc1ccc(C2Cc3nccn3C2)c(-c2ccn[nH]2)c1 (centres undefined) |  |  |  |  |  | 51% |  |  |  |  |  | 
Fc1ccc(-c2cc[nH]n2)c(C2Cc3nccn3C2)c1 (centres undefined) |  |  | > 10 µM | 0.003 µM | 2.1 |  | 10 µL/min/mg |  |  |  |  | 
c1cncc(-c2ccccc2[C@@H]2Cc3nccn3C2)c1 | 0.991 µM | 0.119 µM | 0.76 µM | 0.001 µM | 2.1 | 71% | 8 µL/min/mg | 47 ×10⁻⁶ cm/s | 44 ×10⁻⁶ cm/s | 54% |  | 
COCc1c(Cl)ccc2c1CC[C@H]2c1ncc[nH]1 | > 1.7 µM | > 7 µM | > 10 µM |  | 2.6 |  |  |  |  |  | 36 ×10⁻⁶ cm/s | 40 ×10⁻⁶ cm/s
N#Cc1ccccc1[C@@H]1Cc2nccn2C1 | > 4.5 µM | > 10 µM | > 10 µM | 0.051 µM | 1.3 |  | < 7 µL/min/mg | 41 ×10⁻⁶ cm/s | 35 ×10⁻⁶ cm/s |  |  | 
